Measurements taken from article PMC2841442 (Journal of Medicinal Chemistry, 2010).

Legend:
NRP1 (PAE/NRP1 cells) [1] = molecular target: T1, NRP1 (PAE/NRP1 cells) (Homo sapiens, UniProt O14786); details: read-out: IC50, 125I-VEGF-A binding to PAE/NRP1 and tumor cells; cited from earlier work
HUVECs = assay: VEGF-induced HUVEC migration; format: cell-based, human; details: 100 μM; VEGF 25 ng/mL; 4 h
In short: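 HUVECs were pretreated 30 min with test compound or DMSO, then 1.5 × 10^5 cells in EBM/0.1% BSA were loaded into collagen I-coated transwell inserts (8 μm pores). Bottom wells held VEGF at 25 ng/mL, or medium control. Plates ran 4 h at 37 °C. Migrated underside cells were stained and counted in four fields at ×100. Three independent experiments in duplicate, mean ± SEM.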

A549 cells = assay: A549 cell viability; format: cell-based, human
In short: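 A549 cells kept in RPMI 1640 with L-glutamine, seeded at 4 × 10^3 cells/well in serum-free medium with graded 5-FU or paclitaxel, with or without test compound at 100 μM. After 44 h, XTT was added for a further 4 h (48 h total). Formazan was read at 490 nm against 595 nm reference. Three independent experiments in triplicate, mean ± SEM.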

NRP1 (PAE/NRP1 cells) [2] = molecular target: T1, NRP1 (PAE/NRP1 cells); assay: Inhibition of 125I-VEGF-A165 binding to PAE/NRP1 cells; details: 100 μM compound; 0.1 nM 125I-VEGF-A165; mean ± SEM, three experiments
In short: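 Porcine aortic endothelial cells stably expressing NRP1 (Ham's F12, 10% FBS, hygromycin B) were grown to confluence. They received test compound (0.1−100 μM), then 0.1 nM 125I-VEGF-A165 (1200−1800 Ci/mmol). Nonspecific binding was taken with 100-fold excess unlabeled VEGF. IC50 was fitted from competition curves for compounds giving >70% inhibition at 100 μM. Three independent experiments in triplicate, mean ± SEM.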

T1 sequence (O14786 22-923): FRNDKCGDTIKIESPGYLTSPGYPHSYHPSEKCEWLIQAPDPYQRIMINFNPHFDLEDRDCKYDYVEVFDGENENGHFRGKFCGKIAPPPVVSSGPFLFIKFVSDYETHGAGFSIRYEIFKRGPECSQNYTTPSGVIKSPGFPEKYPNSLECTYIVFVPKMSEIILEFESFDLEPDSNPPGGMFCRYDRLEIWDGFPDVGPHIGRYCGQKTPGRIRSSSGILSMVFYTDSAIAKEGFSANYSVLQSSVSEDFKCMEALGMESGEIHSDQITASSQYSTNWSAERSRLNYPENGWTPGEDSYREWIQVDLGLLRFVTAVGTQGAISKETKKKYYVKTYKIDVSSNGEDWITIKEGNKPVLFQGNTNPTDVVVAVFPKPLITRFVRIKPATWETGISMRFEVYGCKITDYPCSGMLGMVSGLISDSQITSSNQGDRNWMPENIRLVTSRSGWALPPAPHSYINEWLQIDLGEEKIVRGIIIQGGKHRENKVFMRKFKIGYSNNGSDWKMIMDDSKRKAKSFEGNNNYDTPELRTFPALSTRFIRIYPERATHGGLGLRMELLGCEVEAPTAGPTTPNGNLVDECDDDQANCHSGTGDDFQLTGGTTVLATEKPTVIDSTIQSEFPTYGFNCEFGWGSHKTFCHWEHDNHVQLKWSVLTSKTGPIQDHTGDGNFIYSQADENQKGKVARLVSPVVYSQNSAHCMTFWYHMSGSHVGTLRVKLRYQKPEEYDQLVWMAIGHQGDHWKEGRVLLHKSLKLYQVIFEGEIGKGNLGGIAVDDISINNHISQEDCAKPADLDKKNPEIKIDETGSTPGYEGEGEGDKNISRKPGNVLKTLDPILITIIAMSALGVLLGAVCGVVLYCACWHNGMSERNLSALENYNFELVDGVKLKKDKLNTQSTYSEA

Molecule	inhibition of 125I-VEGF binding to PAE/NRP1 cells at 100 μM (NRP1 (PAE/NRP1 cells) [2]) [%]	also measured
1: bicyclic peptide corresponding to the C-terminal 28 amino acids of VEGF-A165 [Compound 1]	–	IC50 (NRP1 (PAE/NRP1 cells) [1]): 2 to 3 µM
N=C(N)NCCC[C@H](NC(=O)c1sccc1NS(=O)(=O)c1cccc2nsnc12)C(=O)O [Compound 2, (S)-2-(3-(Benzo[c][1,2,5]thiadiazole-4-sulfonamido)thiophene-2-carboxamido)-5-guanidinopentanoic Acid]	–	VEGF-A induced migration of HUVECs (HUVECs): significantly reduced; A549 cell viability (A549 cells; 48 h incubation): significant reduction; enhancement of the cytotoxic effect of 5-fluorouracil (A549 cells; A549 cells, 100 μM 2): ~10 fold; enhancement of the cytotoxic effect of paclitaxel (A549 cells; A549 cells, 100 μM 2): approximately 4 fold
H-KPAK-OH [Compound 23]	22 ± 1.2	–
H-KPAQ-OH [Compound 24]	19 ± 7.6	–
H-KPAr-OH [Compound 22]	22 ± 9.5	–
H-KPaR-OH [Compound 19]	36 ± 5.1	–
H-kPAR-OH [Compound 18]	51 ± 7.9	–
